Assay [1] relates to HCT-116. The experiment in a line: Cytotoxicity against human HCT116 cells after 48 hrs by CellTiter-Glo assay. It counts as functional, cell-based. The following applies: for IC50: HCT-116, 48 h. A digest of the protocol: (§1)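 Cells plated at 2000/well and preincubated 2 h, then exposed for 48 h to serial dilutions from 0.3 to 30.0 μM. Controls were 5-FU (positive) and fresh medium (negative). Each concentration ran in triplicate, and viability was read by CellTiter-Glo luminescence per the kit protocol.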
In general terms: ATP-based viability assays read luminescence as a measure of living cells.

Assay [2] relates to IMR-32. The assay can be described thus: Cytotoxicity against human IMR32 cells after 48 hrs by CellTiter-Glo assay. The following applies: for IC50: IMR-32, 48 h. It counts as functional, cell-based. A digest of the protocol:
as §1

In the next assay the test system is Staphylococcus aureus. The assay can be described thus: Antibacterial activity against Staphylococcus aureus ATCC 43300 at 100 ug/ml incubated for 24 to 48 hrs. In kind it is functional, organism-based. A digest of the protocol: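 Agar well diffusion: sample dissolved in DMSO at 0.1 mg/mL, 10 μL applied to a 4 mm well cut in YM agar seeded with an overnight S. aureus ATCC 43300 culture; plates held at 37 °C and read for inhibition zones after 24–48 h.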

Assay [3] concerns HCT-116. The assay can be described thus: Cytotoxicity against human HCT116 cells up to 30 uM after 48 hrs by CellTiter-Glo assay. In kind it is functional, cell-based. A digest of the protocol:
as §1

For assay [4], the system named is IMR-32. The assay can be described thus: Cytotoxicity against human IMR32 cells up to 30 uM after 48 hrs by CellTiter-Glo assay. It counts as functional, cell-based. In a few lines:
as §1

The subject of assay [5] is BT-474. The assay can be described thus: Cytotoxicity against human BT474 cells up to 30 uM after 48 hrs by CellTiter-Glo assay. In kind it is functional, cell-based. A digest of the protocol: as §1
The test system of a further assay is Candida albicans. The experiment in a line: Antifungal activity against Candida albicans ATCC 10231 at 100 ug/ml measured at 24 hrs by agar well diffusion method.
The next assay has as its system Cryptococcus neoformans. The experiment in a line: Antifungal activity against Cryptococcus neoformans H99 at 100 ug/ml measured at 48 hrs by agar well diffusion method. To be noted: var grubii H99. Background: In agar diffusion tests the substance spreads into inoculated agar from a disc or well.
For assay [6], the system named is BT-474. The assay can be described thus: Cytotoxicity against human BT474 cells after 48 hrs by CellTiter-Glo assay. In kind it is functional, cell-based. In a few lines: as §1

Active and inactive are the calls of the source. No cut-off for these calls is given here.

Turning to `O=c1[nH]cc(F)c(=O)[nH]1` [FLUOROURACIL], the results for the IC50 in the assay with HCT-116 [1] and with IMR-32 [2] were 6.5 µM and 5.7 µM, respectively.
Take `CCCCCCCc1cc(OC(=O)c2c(CCCCCCC)cc(O)c([C@@H]3O[C@H](CO)[C@@H](O)[C@H](O)[C@H]3O)c2O)cc(O)c1C(=O)O`: the outcome in the assay on Staphylococcus aureus, with HCT-116 [3], with IMR-32 [4], with BT-474 [5], in the assay with Candida albicans and with Cryptococcus neoformans was inactive.
With `CCCCCCCc1cc(OC(=O)c2c(CCCCCCC)cc(O)c([C@@H]3O[C@H](CO)[C@@H](O)[C@H](O)[C@H]3O)c2O)cc(O)c1C(=O)O[C@@H]1C(=O)C(CO)=C[C@@H](O)[C@H]1O`, the result with Staphylococcus aureus, with Candida albicans and with Cryptococcus neoformans was inactive. Moreover, the Activity result in the assay with HCT-116 [1], in the assay on IMR-32 [2] and with BT-474 [6] was “Dose-dependent effect” in each case. Further, the IC50 in the assay on HCT-116 [1] amounted to 7.3 µM; in the assay with IMR-32 [2], 6 µM; with BT-474 [6] (BT-474, 48 h) it was 9.7 µM.

Broadly, the IC50 is the concentration at which inhibition is half-maximal.

These data come from ChEMBL document CHEMBL4613245, “Arenicolins: C-Glycosylated Depsides from Penicillium arenicola” (J Nat Prod, 2020).
